Compound activity (PubChem BioAssay)
KCNK3 block = human KCNK3 channel inhibition, primary screen | CHO-KCNK3 thallium flux, FluxOR fluorescence; hits give low values | B-score at 10 µM | actives 0.84% (n = 340,000) | O14649;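 active = B-score under library mean minus 4 SD, starting fluorescence ratio at most library mean plus 5 SD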;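 note: more negative B-score means stronger inhibition of thallium flux through KCNK3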
hERG rescue = shields human hERG channel from block by proarrhythmic agents; Q12809; CHO-hERG, FluxOR thallium flux, dofetilide IC70 present; activation (rescue from dofetilide block), less the hit threshold, % at 10 µM; actives 0.51% (n = 310,000);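 active = activation above the mean of controls blocked by dofetilide plus 5 SD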;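 note: thallium influx through hERG after potassium depolarization seen as dye fluorescence rise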
KCNQ1 pot = potentiates or activates the human KCNQ1 potassium channel | P51787 | CHO-K1 KCNQ1, thallium flux FluxOR fluorescence; hits give high values | B-score at 10 µM | actives 0.35% (n = 310,000) | AID 2648;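 active = fluorescence ratio B-score, a plate-corrected score, at least three library SD, with initial intensity B-score within 5 SD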
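Assay system: stable KCNQ1 CHO-K1 line; medium: assay buffer, equal DMSO in all wells; timing: 90 min dye loading and 20 min compound exposure, both at room temperature; technique: kinetic FluxOR thallium fluorescence, 10-s 1-Hz baseline, 110-s post-stimulus read; read-out basis: B score of baseline-normalized fluorescence ratio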
KCNK9 inh = blocks the human KCNK9 two-pore domain potassium channel. AID 488922. actives 1.2% (n = 310,000). HEK293 KCNK9, FluxOR thallium flux fluorescence; hits give low values. B-score at 10 µM. Q9NPC2;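 active = ratio B-score over 3 SD below the library mean, with starting fluorescence within 5 SD of its mean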;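 note: negative B-score means less thallium flux so channel inhibition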
Target sequence (Q9NPC2 whole entry, looked up, the tested form may be a part): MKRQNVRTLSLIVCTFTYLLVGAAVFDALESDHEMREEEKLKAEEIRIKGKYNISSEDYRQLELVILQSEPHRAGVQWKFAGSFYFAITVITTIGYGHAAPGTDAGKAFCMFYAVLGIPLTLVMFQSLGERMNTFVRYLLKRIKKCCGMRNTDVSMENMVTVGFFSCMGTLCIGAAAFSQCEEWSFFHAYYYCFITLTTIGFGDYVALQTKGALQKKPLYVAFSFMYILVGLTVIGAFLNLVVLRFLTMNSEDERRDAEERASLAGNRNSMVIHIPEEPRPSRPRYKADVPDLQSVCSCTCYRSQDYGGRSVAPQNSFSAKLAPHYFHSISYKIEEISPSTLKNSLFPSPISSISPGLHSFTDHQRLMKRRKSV
Kir21 block = Kir2.1 (mouse) channel inhibition | P35561 | HEK293-Kir2.1, FluxOR thallium flux fluorescence; hits give low values | B-score at 10 µM | actives 0.85% (n = 310,000);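 active = fluorescence ratio B-score at or below minus 3 SD of library scores, with starting-brightness B-score within 2 SD, cut at about -4.2 in these data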;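 note: channel flux triggered by added potassium and thallium sulfate stimulus; B-score of peak minus minimum fluorescence over baseline after thallium stimulus; more negative B-score means stronger Kir2.1 block with less thallium influx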
KCNQ1 block = inhibitors of human KCNQ1 potassium channel | CHO-K1 KCNQ1, FluxOR thallium flux fluorescence; hits give high values | P51787 | B-score at 10 µM | actives 1.3% (n = 310,000);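 active = compounds whose thallium flux B-score, printed positive for inhibition, exceeds three library SD while starting fluorescence stays within three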;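 note: channel opened by potassium depolarization with thallium stimulus after 20 min compound exposure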
KCNK9 block conf = human KCNK9 inhibitor confirmation | inhibition, % at 10 µM | shares compounds with KCNK9 inh | actives 43% (n = 4,900) | HEK293 KCNK9 cells, FluxOR thallium flux fluorescence;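 active = thallium signal inhibited by more than 5 SD of the compound-free buffer control wells, on both duplicate plates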;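 note: 0% = assay buffer control wells without compound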
Kir2-1 spec = mouse Kir2.1 off-target activity of KCNK9 modulators | AID 492993 | Kir2.1 cells, FluxOR thallium flux fluorescence | actives 4% (n = 4,900) | shares compounds with KCNK9 inh | inhibition, % at 10 µM;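 active = thallium signal drop more than 5 SD beyond the mean of the no-compound control wells, seen in both duplicate plates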;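 note: signal is fluorescence rise after thallium addition divided by baseline fluorescence; plate controls were assay buffer only for no effect and full block by chlorpromazine control for full effect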
KCNK9 uninduced = second check of KCNK9 modulator effects in non-induced HEK293 cells. inhibition, % at 10 µM. shares compounds with KCNK9 inh. FluxOR thallium flux. actives 40% (n = 4,900);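 active = thallium signal drop beyond 5 SD of the untreated control mean, on both duplicate plates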;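 note: plate controls were buffer only IC0 wells for no effect and SID17386958 at its maximal inhibitory level for full effect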
* = called active by the depositor. Shown are actives, neighbours in structure and some others; about 3.7% of the full set was active somewhere.

For COc1ccc(C(=O)Nn2c(SCc3cccc([N+](=O)[O-])c3)nc3ccccc3c2=O)cc1 the results were KCNK3 block inactive, hERG rescue -13, KCNQ1 pot inactive, KCNK9 inh -12*, Kir21 block -0.7, KCNQ1 block inactive, KCNK9 block conf 68%*, Kir2-1 spec inactive and KCNK9 uninduced 32%*.
COc1cccc(CN(C)C(=O)CNC(=O)c2sc3ccccc3c2Cl)c1OC was read as KCNK3 block inactive, hERG rescue -14, KCNQ1 pot inactive, KCNK9 inh inactive, Kir21 block -0.56, KCNQ1 block inactive, KCNK9 block conf inactive, Kir2-1 spec inactive and KCNK9 uninduced inactive.
Screening COc1ccc(C)cc1NC(=O)CC(O)(C(F)(F)F)C(F)(F)F returned KCNK3 block inactive, hERG rescue -15, KCNQ1 pot inactive, KCNK9 inh -9.6*, Kir21 block 2.1, KCNQ1 block inactive, KCNK9 block conf inactive, Kir2-1 spec inactive and KCNK9 uninduced inactive.
For OCCn1c(SCCOc2ccccc2)nc2ccccc21 the results were KCNK3 block inactive, hERG rescue -8, KCNQ1 pot inactive, KCNK9 inh inactive, Kir21 block -0.61 and KCNQ1 block inactive.
`CCOC(=O)C1=C(O)/C(=C/c2cc(OC)c(O)c(OC)c2)SC1=Nc1ccc(OC)cc1` gave KCNK3 block inactive, hERG rescue -1, KCNQ1 pot inactive, KCNK9 inh -9.9*, Kir21 block -1.6, KCNQ1 block inactive, KCNK9 block conf inactive, Kir2-1 spec inactive and KCNK9 uninduced inactive.
For O=C(/C=C/NNC(=O)c1cccc(Br)c1)c1cccc(Br)c1 the results were KCNK3 block -9*, hERG rescue -15, KCNQ1 pot inactive, KCNK9 inh -9*, Kir21 block 1.4, KCNQ1 block inactive, KCNK9 block conf 38%*, Kir2-1 spec inactive and KCNK9 uninduced 34%*.
`COc1ccc(CN2CCCC(C(=O)c3ccc(SC)cc3)C2)cc1Cn1cccn1` (stereo not given) gave KCNK3 block inactive, hERG rescue -16, KCNQ1 pot inactive, KCNK9 inh inactive, Kir21 block -1.8, KCNQ1 block inactive, KCNK9 block conf inactive, Kir2-1 spec inactive and KCNK9 uninduced inactive.
COc1ccc(Cn2c(=O)sc3ccccc32)cc1 was read as KCNK3 block inactive, hERG rescue -8, KCNQ1 pot inactive, KCNK9 inh inactive, Kir21 block 0.23 and KCNQ1 block inactive.
CC(=O)Nc1ccc(S(=O)(=O)NCCC(=O)OCC(=O)NCc2ccccc2)cc1 was read as KCNK3 block inactive.
Cc1ccc(C(=O)O/N=C/c2c(C(F)(F)F)nn(C)c2Sc2ccc(Cl)cc2)cc1 was read as KCNK3 block inactive, hERG rescue -7, KCNQ1 pot inactive, KCNK9 inh inactive, Kir21 block 1.1, KCNQ1 block inactive, KCNK9 block conf inactive, Kir2-1 spec inactive and KCNK9 uninduced inactive.
For O=[N+]([O-])c1ccc(C2CCCC/C2=N/OCc2ccc(F)cc2)c([N+](=O)[O-])c1 (stereo not given) the results were KCNK3 block inactive, hERG rescue -14, KCNQ1 pot inactive, KCNK9 inh -8.2*, Kir21 block -0.21, KCNQ1 block inactive, KCNK9 block conf 76%*, Kir2-1 spec inactive and KCNK9 uninduced 32%*.
For COCCOc1cc(NC(=O)c2sccc2Oc2ccc([N+](=O)[O-])cc2F)c(Cl)cc1Cl the results were KCNK3 block inactive, hERG rescue -5, KCNQ1 pot inactive, KCNK9 inh inactive, Kir21 block 2.2, KCNQ1 block 9*, KCNK9 block conf inactive, Kir2-1 spec inactive and KCNK9 uninduced inactive.
`CCN1CCN(S(=O)(=O)c2ccc(Cl)c(C(=O)N(C)Cc3ccco3)c2)CC1` gave KCNK3 block inactive.
CN(C)c1ccc(N=Nc2ccccc2C(=O)OCC(=O)N2CCCC2)cc1 was read as KCNK3 block inactive, hERG rescue -6, KCNQ1 pot inactive, KCNK9 inh inactive, Kir21 block 0.4 and KCNQ1 block inactive.
`CN(C1=C(NC(=O)c2ccccc2)C(=O)c2ccccc2C1=O)C1CCS(=O)(=O)C1` (stereo not given) gave KCNK3 block inactive, hERG rescue -1, KCNQ1 pot inactive, KCNK9 inh inactive, Kir21 block 0.09 and KCNQ1 block inactive.
CCOC(=O)C(CSCc1ccccc1)NC(=O)OC(C)(C)C (stereo not given) was read as KCNK3 block inactive, hERG rescue -6, KCNQ1 pot inactive, KCNK9 inh inactive, Kir21 block -4.3*, KCNQ1 block inactive, KCNK9 block conf inactive, Kir2-1 spec inactive and KCNK9 uninduced inactive.
Screening CC1Cc2ccccc2N1C(=O)CNc1cccc(S(=O)(=O)N2CCCC2)c1 (stereo not given) returned KCNK3 block inactive, hERG rescue -13, KCNQ1 pot inactive, KCNK9 inh inactive, Kir21 block 0.11, KCNQ1 block inactive, KCNK9 block conf inactive, Kir2-1 spec inactive and KCNK9 uninduced inactive.
`O=c1oc2ccccc2c(O)c1Cc1cc(Cl)c2cccnc2c1O` gave KCNK3 block inactive, hERG rescue -5, KCNQ1 pot inactive, KCNK9 inh inactive, Kir21 block 1.2, KCNQ1 block inactive, KCNK9 block conf inactive, Kir2-1 spec inactive and KCNK9 uninduced inactive.
Screening CCOC(=O)C1CCCN(C(=O)c2cc3ccc(OC)cc3[nH]2)C1 (stereo not given) returned KCNK3 block inactive, hERG rescue -7, KCNQ1 pot inactive, KCNK9 inh inactive, Kir21 block 0.43 and KCNQ1 block inactive.
Screening Cn1c(SCC(=O)Nc2cccnc2Cl)nc2ccccc21 returned KCNK3 block inactive.
For CC1(c2ccccc2)C(C#N)C(=O)NC(=O)C1C#N (stereo not given) the results were KCNK3 block inactive.
